# From ChEMBL document CHEMBL2380254, “Optimization of tocotrienols as antiproliferative and antimigratory leads” (Eur J Med Chem, 2013)
# Experiments:
# Format in all cases: functional
# [1] = tested on: BT-549; experiment: Growth inhibition of human BT549 cells assessed as cell growth at 10 uM after 48 hrs by sulforhodamine B assay; conditions: BT-549, 48 h, read-out: Activity
# Procedure, shortened: (§1)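 NCI-60 single-dose screen at 10 µM: cells in RPMI 1640 with 5% FBS, preincubated 24 h, then exposed 48 h at 37 °C. TCA fixation (16% final for suspension cells), SRB staining, absorbance 515 nm. Percent growth relative to time-zero and untreated control plates; negative values indicate cell kill.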
# [2] = tested on: SK-MEL-2; experiment: Growth inhibition of human SK-MEL-2 cells assessed as cell growth at 10 uM after 48 hrs by sulforhodamine B assay; conditions: SK-MEL-2, 48 h, read-out: Activity
# Procedure, shortened: (§2)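 Single-dose NCI-60 screen: adherent cells in RPMI 1640 with 5% FBS were exposed to 10 µM for 48 h at 37 °C after a 24 h preincubation. They were fixed in situ with cold TCA (10% final), stained with 0.4% SRB in 1% acetic acid, solubilized in 10 mM Tris base, and read at 515 nm. Percent growth was taken relative to time-zero and control plates.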
# [3] = tested on: SN12C; experiment: Growth inhibition of human SN12C cells after 48 hrs by sulforhodamine B assay
# Procedure, shortened: (§3)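 NCI-60 five-dose screen. Cells were grown in RPMI 1640 with 5% FBS and 2 mM L-glutamine, plated at 5000–40,000 cells/well and incubated 24 h before dosing, with T0 plates TCA-fixed. DMSO stocks were diluted to doses of […] and exposed 48 h at 37 °C, 5% CO2. Cells were fixed with cold TCA (final 10%, 60 min, 4 °C), stained with 0.4% SRB in 1% acetic acid for 10 min, solubilized in 10 mM trizma base and read at 515 nm. GI50 is where 100×(T−T0)/(C−T0)=50.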
# [4] = tested on: MOLT-4; experiment: Growth inhibition of human MOLT4 cells after 48 hrs by sulforhodamine B assay; conditions: MOLT-4, 48 h
# Procedure, shortened: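 NCI-60 suspension lines in RPMI 1640 with 5% FBS and 2 mM L-glutamine, preincubated 24 h. A five-concentration 10-fold series (0.001–100 µM) was given for 48 h at 37 °C. Settled cells were fixed with 80% TCA (16% final), stained with SRB, and read at 515 nm. GI50 was taken where 100×(T−T0)/(C−T0)=50, with T0 plates fixed at drug addition.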
# [5] = tested on: NCI-H522; experiment: Growth inhibition of human NCI-H522 cells assessed as cell growth at 10 uM after 48 hrs by sulforhodamine B assay; conditions: NCI-H522, 48 h, read-out: Activity; procedure, shortened: as §2
# [6] = tested on: A549; experiment: Growth inhibition of human A549/ATCC cells after 48 hrs by sulforhodamine B assay; conditions: A549, 48 h
# Procedure, shortened: (§4)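 NCI-60 screen: cells in RPMI 1640 with 5% FBS and 2 mM glutamine, 5000–40,000 cells/well, preincubated 24 h. Five concentrations (10-fold dilutions; 100 to 0.001 µM) applied for 48 h at 37 °C. TCA fixation, SRB stain, absorbance at 515 nm. Time-zero plates included; GI50 where 100×(T−T0)/(C−T0)=50.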
# [7] = tested on: NCI-H322M; experiment: Growth inhibition of human NCI-H322M cells assessed as cell growth at 10 uM after 48 hrs by sulforhodamine B assay; conditions: read-out: Activity; procedure, shortened: as §2
# [8] = tested on: Malme-3M; experiment: Growth inhibition of human MALME-3M cells after 48 hrs by sulforhodamine B assay
# Procedure, shortened: (§5)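 NCI-60 panel cells grown in RPMI 1640 with 5% FBS and 2 mM L-glutamine, seeded at 5000–40,000 cells/well and preincubated 24 h. Five 10-fold dilutions (0.001–100 µM) from DMSO stocks were added for 48 h at 37 °C. Adherent cells were fixed with cold TCA (10% final) for 60 min at 4 °C, stained with 0.4% SRB, and read at 515 nm. GI50 was set where 100×(T−T0)/(C−T0)=50.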
# [9] = tested on: LOX IMVI; experiment: Growth inhibition of human LOXIMVI cells assessed as cell growth at 10 uM after 48 hrs by sulforhodamine B assay; conditions: read-out: Activity; procedure, shortened: as §1
# [10] = tested on: RPMI-8226; experiment: Growth inhibition of human RPMI8226 cells assessed as cell growth at 10 uM after 48 hrs by sulforhodamine B assay; conditions: RPMI-8226, 48 h, read-out: Activity
# Procedure, shortened: (§6)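 Single 10 µM dose applied to suspension cells in RPMI 1640 with 5% FBS and 2 mM L-glutamine for 48 h at 37 °C. Settled cells were fixed with 80% TCA (16% final), stained with SRB, and read at 515 nm. Percent growth was calculated against time-zero and untreated control optical densities.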
# [11] = tested on: UACC-257; experiment: Growth inhibition of human UACC257 cells after 48 hrs by sulforhodamine B assay; conditions: UACC-257, 48 h; procedure, shortened: as §3
# [12] = tested on: HOP-62; experiment: Growth inhibition of human HOP62 cells assessed as cell growth at 10 uM after 48 hrs by sulforhodamine B assay; conditions: HOP-62, 48 h, read-out: Activity; procedure, shortened: as §1
# [13] = tested on: OVCAR-8; experiment: Growth inhibition of human OVCAR8 cells assessed as cell growth at 10 uM after 48 hrs by sulforhodamine B assay; conditions: OVCAR-8, 48 h, read-out: Activity; procedure, shortened: as §2
# [14] = tested on: SNB-19; experiment: Growth inhibition of human SNB19 cells after 48 hrs by sulforhodamine B assay; conditions: SNB-19, 48 h; procedure, shortened: as §3
# [15] = tested on: CAKI-1; experiment: Growth inhibition of human CAKI-1 cells after 48 hrs by sulforhodamine B assay; conditions: CAKI-1, 48 h; procedure, shortened: as §4
# [16] = tested on: MOLT-4; experiment: Growth inhibition of human MOLT4 cells assessed as cell growth at 10 uM after 48 hrs by sulforhodamine B assay; conditions: MOLT-4, 48 h, read-out: Activity; procedure, shortened: as §6
# [17] = tested on: HCT-15; experiment: Growth inhibition of human HCT15 cells assessed as cell growth at 10 uM after 48 hrs by sulforhodamine B assay; conditions: HCT-15, 48 h, read-out: Activity; procedure, shortened: as §1
# [18] = tested on: IGROV-1; experiment: Growth inhibition of human IGROV1 cells after 48 hrs by sulforhodamine B assay; conditions: IGROV-1, 48 h; procedure, shortened: as §4
# [19] = tested on: NCI-H23; experiment: Growth inhibition of human NCI-H23 cells after 48 hrs by sulforhodamine B assay; conditions: NCI-H23, 48 h; procedure, shortened: as §5
# [20] = tested on: KM12; experiment: Growth inhibition of human KM12 cells after 48 hrs by sulforhodamine B assay; conditions: KM12, 48 h; procedure, shortened: as §4
# [21] = tested on: UACC-62; experiment: Growth inhibition of human UACC62 cells after 48 hrs by sulforhodamine B assay; conditions: UACC-62, 48 h; procedure, shortened: as §3
# [22] = tested on: UO-31; experiment: Growth inhibition of human UO31 cells after 48 hrs by sulforhodamine B assay; conditions: UO-31, 48 h; procedure, shortened: as §3
# [23] = tested on: SR; experiment: Growth inhibition of human SR cells after 48 hrs by sulforhodamine B assay
# Procedure, shortened: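 Suspension leukemia line in RPMI 1640 with 5% FBS and 2 mM L-glutamine, NCI-60 five-dose format ([…]), 48 h at 37 °C. Settled cells were fixed with 80% TCA (final 16%), stained with SRB and read at 515 nm. GI50 is where 100×(T−T0)/(C−T0)=50, with T0 measured at dosing.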
# [24] = Growth inhibition of human NCI-ADR-RES cells after 48 hrs by sulforhodamine B assay; procedure, shortened: as §5
Structure (SMILES),growth at 10 µM [1] [%],growth at 10 µM [2] [%],GI50 [3] [µM],GI50 [4] [µM],growth at 10 µM [5] [%],GI50 [6] [µM],growth at 10 µM [7] [%],GI50 [8] [µM],growth at 10 µM [9] [%],growth at 10 µM [10] [%],GI50 [11] [µM],growth at 10 µM [12] [%],growth at 10 µM [13] [%],GI50 [14] [µM],GI50 [15] [µM],growth at 10 µM [16] [%],growth at 10 µM [17] [%],GI50 [18] [µM],GI50 [19] [µM],GI50 [20] [µM],also measured
CC(C)=CCC/C(C)=C/CC/C(C)=C/CC[C@]1(C)CCc2c3c(cc(C)c2O1)OCN(CCCCCO)C3,110,117,5.56,5.87,4.69,6.19,16.8,6.9,-0.88,-16.3,6.97,20.6,-18.9,5.99,5.33,-1.68,62.3,6.18,6.67,7.41,GI50 [21]: 5.87 µM; GI50 [22]: 4.64 µM; GI50 [23]: 4 µM; GI50 [24]: 5.89 µM
CC(C)=CCC/C(C)=C/CC/C(C)=C/CC[C@]1(C)CCc2c3c(cc(C)c2O1)OCN(CCCCCCO)C3,41.6,62.4,2.06,0.835,-0.37,0.607,-61,6.25,-90.8,35.4,0.62,-94.5,-62.8,0.632,3.79,-42.9,5.75,1.28,4.57,0.609,GI50 [21]: 4.85 µM; GI50 [22]: 1.52 µM; GI50 [23]: 0.67 µM; GI50 [24]: 1.13 µM
COc1ccc(CCN2COc3cc(C)c4c(c3C2)CC[C@@](C)(CC/C=C(\C)CC/C=C(\C)CCC=C(C)C)O4)cc1OC,105,86.4,1.63,2.32,-45.8,1.9,4.19,2.03,-77.7,-32.6,5.58,-34.3,-70.7,1.66,3.95,0.05,57.4,2.08,1.85,2.07,GI50 [21]: 1.64 µM; GI50 [22]: 1.63 µM; GI50 [23]: 2.3 µM; GI50 [24]: 2.02 µM
CC(C)=CCC/C(C)=C/CC/C(C)=C/CC[C@]1(C)CCc2c3c(c(C)c(C)c2O1)OCN(CCCCCCO)C3,119,91.8,2.5,2.92,68.3,3.09,69.5,2.78,-88.4,82.4,3.45,-23.3,49.9,2.48,2.82,-18.4,38.4,2.69,2.84,2.84,GI50 [21]: 2.67 µM; GI50 [22]: 2.27 µM; GI50 [23]: 2.7 µM; GI50 [24]: 2.87 µM
CC(C)=CCC/C(C)=C/CC/C(C)=C/CC[C@]1(C)CCc2c3c(c(C)c(C)c2O1)OCN(CCCCCO)C3,114,107,5.56,5.87,84.8,6.19,91,6.9,40.2,1.02,6.97,114,69,5.99,5.33,-24.8,105,6.18,6.67,7.41,GI50 [21]: 5.87 µM; GI50 [22]: 4.64 µM; GI50 [23]: 4 µM; GI50 [24]: 5.89 µM
